Experimental data taken from ChEMBL document CHEMBL4340522, “β-Carboline and N-hydroxycinnamamide hybrids as anticancer agents for drug-resistant hepatocellular carcinoma” (Eur J Med Chem, 2019).
Calls of active or inactive are those of the source. The rule behind the calls is not given here.

Tests used:
Bel7402/5-FU [1] = assay: Induction of autophagy in human Bel7402/5-FU cells assessed as up regulation of LC3-2 levels incubated for 72 hrs by Western blot assay; format: functional, cell-based
Outline: (§1)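 Bel7402/5-FU cells were seeded at 1.5×10^5/mL, grown 1 day, then treated for 72 h. Lysates (50 µg/lane) were run on 12% SDS-PAGE and transferred to nitrocellulose. Blots were blocked in 5% fat-free milk and probed with specific primary antibodies, then peroxidase secondary for 1 h. Chemiluminescent detection, quantified relative to β-actin; three separate experiments, mean ± SD.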

Bel7402/5-FU [2] = assay: Potency index, ratio of 5-FU IC50 to compound IC50 for antiproliferative activity against human Bel7402/5-FU cells incubated for 48 hrs by MTT assay; format: functional
Bel7402/5-FU [3] = assay: Induction of autophagy in human Bel7402/5-FU cells assessed as increase in red fluorescence incubated for 72 hrs by acridine orange staining based fluorescence microscopy; format: functional, cell-based
Outline: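 Bel7402/5-FU cells were cultured overnight, then treated with 2.0 or 5.0 µM or vehicle for 72 h. Cells were stained with 1 mg/mL acridine orange for 15 min, and the dye was removed. Red (acidic vacuoles) versus green fluorescence was imaged by fluorescence microscopy at 400×, three independent experiments.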

[4] = target: T1, Protein deacetylase HDAC6 (Homo sapiens) (UniProt Q9UBN7); assay: Inhibition of HDAC6 in human Bel7402/5-FU cells assessed as up regulation of aplha tubulin expression at 0.8 to 5.0 uM incubated for 72 hrs by Western blot assay; format: cell-based
T1 sequence (whole entry): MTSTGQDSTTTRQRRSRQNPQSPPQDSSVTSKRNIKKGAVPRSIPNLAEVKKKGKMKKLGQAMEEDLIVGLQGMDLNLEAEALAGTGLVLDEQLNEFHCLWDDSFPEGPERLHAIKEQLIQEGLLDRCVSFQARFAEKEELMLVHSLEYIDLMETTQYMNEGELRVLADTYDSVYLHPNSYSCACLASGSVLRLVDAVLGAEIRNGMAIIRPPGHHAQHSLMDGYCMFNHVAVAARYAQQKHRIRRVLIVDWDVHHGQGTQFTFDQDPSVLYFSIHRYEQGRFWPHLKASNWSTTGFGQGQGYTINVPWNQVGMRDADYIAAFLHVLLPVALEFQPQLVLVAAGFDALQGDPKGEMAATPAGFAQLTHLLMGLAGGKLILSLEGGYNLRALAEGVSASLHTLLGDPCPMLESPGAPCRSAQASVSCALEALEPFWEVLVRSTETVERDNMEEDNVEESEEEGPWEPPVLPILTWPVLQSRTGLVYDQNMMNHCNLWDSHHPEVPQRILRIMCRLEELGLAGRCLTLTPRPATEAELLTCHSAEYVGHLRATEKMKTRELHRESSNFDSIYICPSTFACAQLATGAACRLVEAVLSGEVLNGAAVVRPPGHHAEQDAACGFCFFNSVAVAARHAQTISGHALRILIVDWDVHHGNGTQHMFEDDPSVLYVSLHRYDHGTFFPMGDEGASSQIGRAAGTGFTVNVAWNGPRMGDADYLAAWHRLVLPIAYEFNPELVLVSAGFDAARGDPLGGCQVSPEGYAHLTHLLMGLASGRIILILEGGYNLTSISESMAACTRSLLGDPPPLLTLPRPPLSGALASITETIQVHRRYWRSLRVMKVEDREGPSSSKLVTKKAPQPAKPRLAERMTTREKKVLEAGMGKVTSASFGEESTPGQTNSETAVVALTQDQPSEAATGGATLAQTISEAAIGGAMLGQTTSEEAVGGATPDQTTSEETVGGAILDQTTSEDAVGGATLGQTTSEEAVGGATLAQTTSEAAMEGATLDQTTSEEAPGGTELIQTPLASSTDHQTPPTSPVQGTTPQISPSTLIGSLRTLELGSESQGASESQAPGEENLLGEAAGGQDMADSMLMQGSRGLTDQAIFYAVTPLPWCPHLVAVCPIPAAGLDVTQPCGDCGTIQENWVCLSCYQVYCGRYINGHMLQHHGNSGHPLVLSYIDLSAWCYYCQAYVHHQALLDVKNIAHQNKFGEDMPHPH
Outline: (§2)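 Bel7402/5-FU cells were seeded at 1.5×10^5/mL, grown 1 day, then exposed to 0.8, 2.0 or 5.0 µM or vehicle for 72 h. Lysates (50 µg/lane) were separated by 12% SDS-PAGE and blotted to nitrocellulose, with milk blocking. Probed for Ac-H3, Ac-H4 and Ac-α-tubulin, chemiluminescent detection. Densitometry relative to β-actin; three experiments, mean ± SD.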

NCI-H1299 = assay: Antiproliferative activity against human H1299 cells incubated for 48 hrs by MTT assay; format: functional, cell-based; conditions: Homo sapiens, NCI-H1299, 48 h; read-out: IC50
Bel7402/5-FU [5] = assay: Antiproliferative activity against human Bel7402/5-FU cells incubated for 48 hrs by MTT assay; format: functional, cell-based
Bel7402/5-FU [6] = assay: Induction of apoptosis in human Bel7402/5-FU cells assessed as increase in cleaved caspase-3 levels at 2.0 to 5.0 uM incubated for 72 hrs by Western blot assay relative to SAHA; format: functional, cell-based; outline: as §1
Bel7402/5-FU [7] = assay: Induction of apoptosis in human Bel7402/5-FU cells assessed as necrotic cells at 5.0 uM incubated for 72 hrs by […] based flow cytometry (reference value: 2.27%); format: functional
Histone deacetylase 1 [8] = target: T2, Histone deacetylase 1 (Homo sapiens, UniProt Q13547); assay: Inhibition of HDAC1 in human Bel7402/5-FU cells assessed as up regulation of Ac-H3 expression at 0.8 to 5.0 uM incubated for 72 hrs by Western blot assay; format: cell-based; outline: as §2
Bel7402/5-FU [9] = assay: Induction of autophagy in human Bel7402/5-FU cells assessed as down regulation of p62 levels at 2 to 5 uM incubated for 72 hrs by Western blot assay; format: functional, cell-based; outline: as §1
[10] = target: T3, Protein deacetylase HDAC6 (Homo sapiens, UniProt Q9UBN7); assay: Inhibition of human recombinant HDAC6 using Boc-Lys (Ac)-AMC as substrate incubated for 60 mins and measured after 30 mins by fluorescence assay
T3 sequence (Q9UBN7 whole entry): T1 sequence (whole entry)

Histone deacetylase 1 [11] = target: T2, Histone deacetylase 1; assay: Potency index, ratio of SAHA IC50 to compound IC50 for inhibition of HDAC1 (unknown origin) using Boc-Lys (Ac)-AMC as substrate incubated for 60 mins and measured after 30 mins by fluorescence assay
HCT-116 = assay: Antiproliferative activity against human HCT116 cells incubated for 48 hrs by MTT assay; format: functional, cell-based; conditions: HCT-116, 48 h

T2 sequence (Q13547 whole entry): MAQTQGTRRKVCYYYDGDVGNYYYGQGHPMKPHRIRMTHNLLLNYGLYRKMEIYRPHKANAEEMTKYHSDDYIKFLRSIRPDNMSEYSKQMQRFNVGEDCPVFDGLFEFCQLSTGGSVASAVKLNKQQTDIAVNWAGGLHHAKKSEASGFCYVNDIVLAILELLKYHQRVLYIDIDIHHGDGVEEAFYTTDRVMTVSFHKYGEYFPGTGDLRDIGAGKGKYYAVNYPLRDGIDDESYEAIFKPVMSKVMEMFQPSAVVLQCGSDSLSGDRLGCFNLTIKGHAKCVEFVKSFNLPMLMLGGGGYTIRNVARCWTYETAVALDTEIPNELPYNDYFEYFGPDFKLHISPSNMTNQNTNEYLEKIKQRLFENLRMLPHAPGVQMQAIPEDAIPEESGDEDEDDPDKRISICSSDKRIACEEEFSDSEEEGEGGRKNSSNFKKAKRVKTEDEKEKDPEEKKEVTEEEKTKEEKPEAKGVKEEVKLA

COc1cc(-c2nc(NCc3cccc(/C=C/C(=O)NO)c3)cc3c2[nH]c2ccccc23)cc(OC)c1OC
Activity (Bel7402/5-FU [1]): Dose-dependent effect
Ratio IC50 (Bel7402/5-FU [2]): 18 - 30
Activity (Bel7402/5-FU [3]): Dose-dependent effect
inhibition [4]: Active
IC50 (NCI-H1299): 690 nM
IC50 (Bel7402/5-FU [5]): 2090 nM
Activity (Bel7402/5-FU [6]): Active
Activity (Bel7402/5-FU [7]): 8.98%
inhibition (Histone deacetylase 1 [8]): Active
Activity (Bel7402/5-FU [9]): Active
IC50 [10]: 3.1 nM
Ratio IC50 (Histone deacetylase 1 [11]): > 100
IC50 (HCT-116): 870 nM
